Measured values reported in ChEMBL document CHEMBL3525900, “Pharmacokinetics, distribution, and metabolism of [14C]sunitinib in rats, monkeys, and humans” (Drug Metab Dispos, 2012).

Legend:
Details in all cases: in vivo
[1] = Drug excretion in feces of human treated with [14C]sunitinib at 50 mg, po administered as single dose by liquid scintillation counting
[2] = Drug excretion in feces of female cynomolgus monkey treated with [14C]sunitinib at 6 mg/kg, po administered as single dose by liquid scintillation counting; type: ADME, organism-based, Macaca fascicularis; parameters: dose 6 mg/kg, dosed compound name [14C]Sunitinib, route oral
Method in brief: (§1)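 Cynomolgus monkeys given one oral gavage dose of [14C]sunitinib L-malate, 6 mg/kg (37 µCi/kg). Urine collected at 0-4, 4-8 and 8-24 h, feces at 0-8 and 8-24 h, then both daily to 14 days; samples stored at -80 °C. Duplicate urine aliquots counted by liquid scintillation; homogenized feces combusted before counting.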

[3] = Drug excretion in feces of male cynomolgus monkey treated with [14C]sunitinib at 6 mg/kg, po administered as single dose by liquid scintillation counting; type: ADME, organism-based, Macaca fascicularis; parameters: dose 6 mg/kg, dosed compound name [14C]Sunitinib, route oral
Method in brief: as §1

| Compound | Compound recovery [1] | Compound recovery [2] [%] | Compound recovery [3] [%] |
| --- | --- | --- | --- |
| CCN(CC)CCNC(=O)c1c(C)[nH]c(CC2C(=O)Nc3ccc(F)cc32)c1C (stereo not given) | metabolite_not_detected | 1 | 1.5 |
| CCNCCNC(=O)c1c(C)[nH]c(C=C2C(=O)Nc3ccc(F)cc32)c1C (mixture of isomers) | – | 29.3 | 30.7 |
